Reference: ChEMBL document CHEMBL4425187, “A new class of flavonol-based anti-prostate cancer agents: Design, synthesis, and evaluation in cell models” (Bioorg Med Chem Lett, 2016)

How the values were obtained:
LNCaP = experiment: Potency index, ratio of IC50 for 3',4'-dimethoxyflavonol to IC50 for test compound against human LNCAP cells; format: functional
How it was run: (§1)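 IC50 from WST-1 proliferation assay in PC-3 (androgen-insensitive) and LNCaP (androgen-sensitive) cells after 3-day exposure at five concentrations, DMSO vehicle control, quercetin positive control. IC50 derived from dose-response curves, mean ± SEM. The index is the parent flavonol IC50 divided by the test compound IC50.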

PC-3 [1] = experiment: Potency index, ratio of IC50 for 3',4'-dimethoxyflavonol to IC50 for test compound against human PC3 cells; format: functional; how it was run: as §1
PWR-1E = experiment: Cytotoxicity against human PWR-1E cells assessed as inhibition of cell proliferation at 10 to 50 uM after 3 days by WST1 assay; format: cell-based; settings: 72 h
PC-3 [2] = experiment: Cell cycle arrest in human PC3 cells assessed as accumulation in G2/M phase at 10 uM after 20 hrs by propidium iodide staining-based flow cytometry (reference value: 17.4%); format: functional
PC-3 [3] = experiment: Cell cycle arrest in human PC3 cells assessed as accumulation in G0/G1 phase at 10 uM after 20 hrs by propidium iodide staining-based flow cytometry (reference value: 63.7%); format: functional
PC-3 [4] = experiment: Induction of apoptosis is human PC3 cells assessed as live cells at 30 uM after 16 hrs by F2N12S/CYTOX AADvanced double-staining based by flow cytometry (reference value: 88%); format: functional
PC-3 [5] = experiment: Induction of apoptosis is human PC3 cells assessed as live cells at 10 uM after 16 hrs by F2N12S/CYTOX AADvanced double-staining based by flow cytometry (reference value: 88%); format: functional
PC-3 [6] = experiment: Induction of apoptosis is human PC3 cells assessed as live cells at 5 uM after 16 hrs by F2N12S/CYTOX AADvanced double-staining based by flow cytometry (reference value: 88%); format: functional
PC-3 [7] = experiment: Induction of apoptosis is human PC3 cells assessed as late apoptotic/necrotic cells at 30 uM after 16 hrs by F2N12S/CYTOX AADvanced double-staining based by flow cytometry (reference value: 9%); format: functional
PC-3 [8] = experiment: Induction of apoptosis is human PC3 cells assessed as live cells at 100 uM after 16 hrs by F2N12S/CYTOX AADvanced double-staining based by flow cytometry (reference value: 88%); format: functional
PC-3 [9] = experiment: Induction of apoptosis is human PC3 cells assessed as late apoptotic/necrotic cells at 5 uM after 16 hrs by F2N12S/CYTOX AADvanced double-staining based by flow cytometry (reference value: 9%); format: functional
PC-3 [10] = experiment: Induction of apoptosis is human PC3 cells assessed as live cells at 50 uM after 16 hrs by F2N12S/CYTOX AADvanced double-staining based by flow cytometry (reference value: 88%); format: functional
PC-3 [11] = experiment: Induction of apoptosis is human PC3 cells assessed as late apoptotic/necrotic cells at 1 uM after 16 hrs by F2N12S/CYTOX AADvanced double-staining based by flow cytometry (reference value: 9%); format: functional
PC-3 [12] = experiment: Induction of apoptosis is human PC3 cells assessed as early apoptotic cells at 30 uM after 16 hrs by F2N12S/CYTOX AADvanced double-staining based by flow cytometry (reference value: 3%); format: functional
PC-3 [13] = experiment: Induction of apoptosis is human PC3 cells assessed as late apoptotic/necrotic cells at 100 uM after 16 hrs by F2N12S/CYTOX AADvanced double-staining based by flow cytometry (reference value: 9%); format: functional
PC-3 [14] = experiment: Induction of apoptosis is human PC3 cells assessed as early apoptotic cells at 100 uM after 16 hrs byF2N12S/CYTOX AADvanced double-staining based by flow cytometry (reference value: 3%); format: functional
PC-3 [15] = experiment: Induction of apoptosis is human PC3 cells assessed as early apoptotic cells at 50 uM after 16 hrs by F2N12S/CYTOX AADvanced double-staining based by flow cytometry (reference value: 3%); format: functional
PC-3 [16] = experiment: Induction of apoptosis is human PC3 cells assessed as live cells at 1 uM after 16 hrs by F2N12S/CYTOX AADvanced double-staining based by flow cytometry (reference value: 88%); format: functional
PC-3 [17] = experiment: Cell cycle arrest in human PC3 cells assessed as accumulation in G2/M phase at 10 uM after 24 hrs by propidium iodide staining-based flow cytometry (reference value: 16%); format: functional
PC-3 [18] = experiment: Induction of apoptosis is human PC3 cells assessed as early apoptotic cells at 1 uM after 16 hrs by F2N12S/CYTOX AADvanced double-staining based by flow cytometry (reference value: 3%); format: functional
PC-3 [19] = experiment: Cell cycle arrest in human PC3 cells assessed as accumulation in G0/G1 phase at 10 uM after 24 hrs by propidium iodide staining-based flow cytometry (reference value: 69.4%); format: functional
PC-3 [20] = experiment: Induction of apoptosis is human PC3 cells assessed as late apoptotic/necrotic cells at 50 uM after 16 hrs by F2N12S/CYTOX AADvanced double-staining based by flow cytometry (reference value: 9%); format: functional
PC-3 [21] = experiment: Induction of apoptosis is human PC3 cells assessed as live cells at 20 uM after 16 hrs by F2N12S/CYTOX AADvanced double-staining based by flow cytometry (reference value: 88%); format: functional
PC-3 [22] = experiment: Induction of apoptosis is human PC3 cells assessed as early apoptotic cells after 16 hrs by F2N12S/CYTOX AADvanced double-staining based by flow cytometry relative to control; format: functional, cell-based

CCCOc1c(-c2ccc(OC)c(OC)c2)oc2ccccc2c1=O
Ratio IC50 (LNCaP): 32 | Ratio IC50 (PC-3 [1]): 41

COc1ccc(-c2oc3ccccc3c(=O)c2OCCCN2CCOCC2)cc1OC
Ratio IC50 (LNCaP): 14 | Ratio IC50 (PC-3 [1]): 38

CCCCOc1c(-c2ccc(OC)c(OC)c2)oc2ccccc2c1=O
Ratio IC50 (LNCaP): 25 | Ratio IC50 (PC-3 [1]): 24

CCCCN(CCCC)CCCOc1c(-c2ccc(OC)c(OC)c2)oc2ccccc2c1=O
Activity (PWR-1E): Non-Toxic | Activity (PC-3 [2]): 32% | Activity (PC-3 [3]): 53.8% | Activity (PC-3 [4]): 1% | Activity (PC-3 [5]): 15% | Activity (PC-3 [6]): 50% | Activity (PC-3 [7]): 5% | Ratio IC50 (LNCaP): 84 | Activity (PC-3 [8]): 0% | Activity (PC-3 [9]): 5% | Activity (PC-3 [10]): 0% | Ratio IC50 (PC-3 [1]): 292 | Activity (PC-3 [11]): 6% | Activity (PC-3 [12]): 94% | Activity (PC-3 [13]): 61% | Activity (PC-3 [14]): 39% | Activity (PC-3 [15]): 88% | Activity (PC-3 [16]): 89% | Activity (PC-3 [17]): 25.1% | Activity (PC-3 [18]): 4% | Activity (PC-3 [19]): 61.3% | Activity (PC-3 [20]): 11% | Activity (PC-3 [21]): 3% | Activity (PC-3 [22]): Dose-dependent effect

CCCCCCOc1c(-c2ccc(OC)c(OC)c2)oc2ccccc2c1=O
Ratio IC50 (LNCaP): 16 | Ratio IC50 (PC-3 [1]): 29

COc1ccc(-c2oc3ccccc3c(=O)c2O)cc1OC [3-HYDROXY-3',4'-DIMETHOXYFLAVONE]
Activity (PWR-1E): Non-Toxic

COc1ccc(-c2oc3ccccc3c(=O)c2OCCCCCN2CCOCC2)cc1OC
Ratio IC50 (LNCaP): 26 | Ratio IC50 (PC-3 [1]): 91

CCCCN(CCCC)CCCCOc1c(-c2ccc(OC)c(OC)c2)oc2ccccc2c1=O
Ratio IC50 (LNCaP): 47 | Ratio IC50 (PC-3 [1]): 152

CCCCCOc1c(-c2ccc(OC)c(OC)c2)oc2ccccc2c1=O
Ratio IC50 (LNCaP): 14 | Ratio IC50 (PC-3 [1]): 24

COc1ccc(-c2oc3ccccc3c(=O)c2OCCCCN2CCOCC2)cc1OC
Ratio IC50 (LNCaP): 24 | Ratio IC50 (PC-3 [1]): 45

COc1ccc(-c2oc3ccccc3c(=O)c2OC(C)C)cc1OC
Ratio IC50 (LNCaP): 20 | Ratio IC50 (PC-3 [1]): 12

COc1ccc(-c2oc3ccccc3c(=O)c2OC)cc1OC
Ratio IC50 (LNCaP): 12.5 | Ratio IC50 (PC-3 [1]): 14

CCCCN(CCCC)CCCCCOc1c(-c2ccc(OC)c(OC)c2)oc2ccccc2c1=O
Ratio IC50 (LNCaP): 41 | Ratio IC50 (PC-3 [1]): 102

CCCCCCCOc1c(-c2ccc(OC)c(OC)c2)oc2ccccc2c1=O
Ratio IC50 (LNCaP): 5 | Ratio IC50 (PC-3 [1]): 5

CCOc1c(-c2ccc(OC)c(OC)c2)oc2ccccc2c1=O
Ratio IC50 (LNCaP): 21 | Ratio IC50 (PC-3 [1]): 30
